SENP8 block-1 – human SENP8 protease inhibitors, primary screen, biochemical, fluorescence, Nedd8 protein substrate, uHTS; Sentrin-specific protease 8 (Homo sapiens), Q96LD8; hit rate 0.64% among 360,000; recombinant SENP8; AID 602440, 2012; inhibition, % at 20 µM; in the data active means inhibition mostly above about 40%, no sharp cut-off; inactive means mostly below about 27%
Target sequence (Q96LD8 whole entry, looked up): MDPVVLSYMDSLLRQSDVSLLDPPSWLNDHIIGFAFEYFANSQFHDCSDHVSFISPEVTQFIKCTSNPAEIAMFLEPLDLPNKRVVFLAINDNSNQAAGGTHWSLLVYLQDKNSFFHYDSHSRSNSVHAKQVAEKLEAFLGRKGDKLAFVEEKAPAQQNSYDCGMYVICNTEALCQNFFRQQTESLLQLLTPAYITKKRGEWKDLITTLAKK
SENP7 block – SENP7 protease inhibitors, primary screen, biochemical, luminescence, uHTS | Sentrin-specific protease 7 (Homo sapiens), Q9BQF6 | recombinant SENP7, Z-RLRGG-aminoluciferin luminescence, 40 min | inhibition, % at 5 µM | hit rate 1.5% among 330,000;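 active means inhibition above about 50% at the single test dose, limit read from the data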;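 further: plate controls were DMSO with enzyme for no effect and no enzyme buffer wells for full effect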
HSP90 refold inh – HSP90 inhibitors, primary screen, cell lysate, luminescence; Heat shock protein HSP 90 (rabbit reticulocyte lysate; luciferase refolding); Rabbit reticulocyte lysate, luciferase refolding luminescence, 3 h; inhibition, % at 5.6 µM; hit rate 0.91% among 290,000; AID 1789, 2009;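 active means inhibition above the screen-wide mean plus 3 SD, computed separately per campaign, cut at about 16% in these data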;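 further: 0% = DMSO wells and 100% = 60 µM geldanamycin wells; inhibitors lower the luminescence because luciferase stays unfolded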
SENP8 block-2 – SENP8 protease inhibitors, primary screen, biochemical, luminescence; purified SENP8, Z-RLRGG-aminoluciferin cleavage; inhibition, % at 10 µM; hit rate 1.2% among 330,000; in the data active means inhibition above about 50%
SENP1 inh – human SENP1 catalytic domain inhibitors, primary screen, biochemical, FRET, uHTS; Sentrin-specific protease 1 (Homo sapiens), Q9P0U3; recombinant SENP1 catalytic domain, CyPet-SUMO1-YPet FRET cleavage; inhibition, % at 10 µM; hit rate 0.21% among 360,000; AID 624204, 2012;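 active means inhibition at least 30% at 10 µM, raw YFP signal under a set limit, fluorescence ratio 0.5 to 1.5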;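 further: 0% = enzyme with DMSO and 100% = no enzyme wells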
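System: Recombinant human SENP1 catalytic domain, His6-tagged | Incubation: Enzyme reaction for 50 min at room temperature, dark | Medium: Tris pH 8 with BME, BSA, NP40 and catalase | Also added: 25 nM SUMO1 FRET substrate | Compound: 10 µM single point, 0.5% DMSO | Measured by: FRET fluorescence in CFP and YFP emission channels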
SENP6 inh – SENP6 protease inhibitors, primary screen, biochemical, luminescence, uHTS; AID 2599, 2010; hit rate 1.8% among 330,000; inhibition, % at 10 µM; Sentrin-specific protease 6 (Homo sapiens), Q9GZR1; Recombinant SENP6 catalytic domain, aminoluciferin luminescence;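 active means inhibition above about 50% at the single tested dose, limit read from the data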;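 further: plate controls were DMSO wells with enzyme for no effect and DMSO wells lacking enzyme for full effect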
SENP8 conf – SENP8 protease inhibitors, retest, confirmation, biochemical, luminescence, single concentration | hit rate 40% among 6,200 | inhibition, % at 12.5 µM | Recombinant SENP8, Z-RLRGG-aminoluciferin luminescence, 60 min | shares compounds with SENP7 block;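 active means mean inhibition across replicates above about 50%, limit read from the data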
SENP6 confirm – SENP6 protease inhibitors, confirmation, biochemical, luminescence, single concentration; shares compounds with SENP7 block; recombinant SENP6, Z-RLRGG-aminoluciferin luminescence; inhibition, % at 12.5 µM; hit rate 58% among 6,200
SENP7 conf – SENP7 protease inhibitors, retest, confirmation, biochemical, luminescence, single concentration | hit rate 69% among 6,200 | shares compounds with SENP7 block | recombinant SENP7, Z-RLRGG-aminoluciferin luminescence, 40 min | inhibition, % at 12.5 µM
Casp3 select – caspase-3 protease inhibitors, confirmation, selectivity assay for SENP inhibitor project, biochemical, single concentration. inhibition, % at 12.5 µM. AID 488918, 2010. purified caspase-3, Z-DEVD-aminoluciferin luminescence, 60 min. shares compounds with SENP7 block. hit rate 60% among 6,200;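 active means mean inhibition above about 50%, limit read from the data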;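 further: plate controls were enzyme with DMSO for no effect and wells without caspase-3 for full effect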
Target sequence (P42574 28-227 limits assumed): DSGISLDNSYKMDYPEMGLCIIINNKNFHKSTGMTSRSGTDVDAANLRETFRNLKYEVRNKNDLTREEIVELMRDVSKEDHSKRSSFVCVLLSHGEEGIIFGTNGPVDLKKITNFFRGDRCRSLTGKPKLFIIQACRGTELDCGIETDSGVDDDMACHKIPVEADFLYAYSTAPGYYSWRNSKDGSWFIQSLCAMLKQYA
Luc interf – interferes with luciferase luminescence in SENP counter-screen; inhibition, % at 12.5 µM; AID 488919; Pre-incubated SENP8/Z-RLRGG-aminoluciferin, luciferase luminescence interference; hit rate 39% among 6,200; shares compounds with SENP7 block;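 active means mean inhibition above about 50% when retested at one dose, limit read from the data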;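 further: plate controls were DMSO wells with completed reaction for no effect and substrate without enzyme for full effect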
The depositor's hits bear a star. Hits are enriched below; roughly 2.9% of the tested compounds scored in any of these assays.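 How the source made its calls, unless noted: active means mean inhibition above about 50% in the one-dose retest (limit read from the data); inactive means the rest.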

Screening COc1cc(C#Cc2ccc3cc(CCO)oc(=O)c3c2)cc(OC)c1 returned SENP8 block-1 inactive, SENP7 block 84.5*, SENP8 block-2 79.6*, SENP1 inh 0.0, SENP6 inh 84.3*, SENP8 conf 80.6*, SENP6 confirm 83.4*, SENP7 conf 94.7*, Casp3 select 61.4* and Luc interf 65.2*.
Screening CCOc1ccccc1NC(=O)Nc1ccc2c(c1)OCO2 returned SENP8 block-1 -0.8, SENP7 block 85.3*, HSP90 refold inh -0.9, SENP8 block-2 72.1*, SENP1 inh -1.0, SENP6 inh 86.1*, SENP8 conf 4.0, SENP6 confirm 81.3*, SENP7 conf 96.7*, Casp3 select 79.1* and Luc interf 79.2*.
For C(=N\N=C\c1cccs1)/c1cccs1 the results were SENP8 block-1 21.0, SENP7 block 52.0*, HSP90 refold inh 2.9, SENP8 block-2 39.9, SENP1 inh 1.9, SENP6 inh 56.8*, SENP8 conf 28.1, SENP6 confirm 60.7*, SENP7 conf 87.3*, Casp3 select 61.9* and Luc interf 37.9.
Screening O=C(Cc1cc(=O)[nH][nH]1)N/N=C/c1c(F)cccc1Cl returned SENP8 block-1 17.5, SENP7 block 2.6, HSP90 refold inh 2.1, SENP8 block-2 1.6, SENP1 inh -0.6 and SENP6 inh 8.8.
`Cc1ccc(NC(=O)C(=O)c2ccc(C)cc2)cc1` gave SENP8 block-1 9.3, SENP7 block 62.2*, HSP90 refold inh 0.4, SENP8 block-2 54.4*, SENP1 inh 0.2, SENP6 inh 65.0*, SENP8 conf 59.1*, SENP6 confirm 58.7*, SENP7 conf 86.6*, Casp3 select 59.5* and Luc interf 34.8.
Screening CSc1cccc(NC(=S)N(CCCN2CCCC2)Cc2cccn2Cc2ccc(Cl)cc2)c1 returned SENP8 block-1 38.8, SENP7 block 5.5, HSP90 refold inh 4.9, SENP8 block-2 -7.5, SENP1 inh 1.9 and SENP6 inh -12.7.
For O=C(Nc1c(-c2ccccc2)[nH][nH]c1=O)c1ccc(-c2ccccc2)cc1 the results were SENP8 block-1 15.7 and SENP1 inh 4.2.
`Cc1nc(/C(N)=N/OC(=O)c2ccccc2Cl)c(C(F)(F)F)o1` gave SENP8 block-1 -1.9, SENP7 block 88.2*, HSP90 refold inh 2.2, SENP8 block-2 80.0*, SENP1 inh 2.3, SENP6 inh 83.3*, SENP8 conf 87.9*, SENP6 confirm 87.6*, SENP7 conf 97.9*, Casp3 select 95.2* and Luc interf 88.2*.
Cc1ccc(S(=O)(=O)C2(C(=O)N3CCN(c4cc(C)ccc4C)CC3)CC2)cc1 was read as SENP8 block-1 29.5, SENP7 block -7.4, HSP90 refold inh 2.0, SENP8 block-2 -10.4, SENP1 inh 1.6 and SENP6 inh 5.7.
